Rows were chosen to be rich in hits. Some 2.2% of all compounds tested hit in one or more screens of this group.
Neddylation inh = inhibitors of human cullin neddylation | TR-FRET cullin neddylation, biochemical | calls only at 25 µM | 0.58% of 360,000 active | AID 651699; in the data active means inhibition above about 36%
Target sequence (P61081 whole entry, looked up): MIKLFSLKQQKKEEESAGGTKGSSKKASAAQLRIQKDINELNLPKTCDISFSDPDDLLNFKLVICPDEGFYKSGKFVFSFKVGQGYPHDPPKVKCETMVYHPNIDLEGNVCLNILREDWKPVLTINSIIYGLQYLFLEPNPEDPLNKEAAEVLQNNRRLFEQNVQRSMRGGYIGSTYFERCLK
Target sequence (Q13564 whole entry, looked up): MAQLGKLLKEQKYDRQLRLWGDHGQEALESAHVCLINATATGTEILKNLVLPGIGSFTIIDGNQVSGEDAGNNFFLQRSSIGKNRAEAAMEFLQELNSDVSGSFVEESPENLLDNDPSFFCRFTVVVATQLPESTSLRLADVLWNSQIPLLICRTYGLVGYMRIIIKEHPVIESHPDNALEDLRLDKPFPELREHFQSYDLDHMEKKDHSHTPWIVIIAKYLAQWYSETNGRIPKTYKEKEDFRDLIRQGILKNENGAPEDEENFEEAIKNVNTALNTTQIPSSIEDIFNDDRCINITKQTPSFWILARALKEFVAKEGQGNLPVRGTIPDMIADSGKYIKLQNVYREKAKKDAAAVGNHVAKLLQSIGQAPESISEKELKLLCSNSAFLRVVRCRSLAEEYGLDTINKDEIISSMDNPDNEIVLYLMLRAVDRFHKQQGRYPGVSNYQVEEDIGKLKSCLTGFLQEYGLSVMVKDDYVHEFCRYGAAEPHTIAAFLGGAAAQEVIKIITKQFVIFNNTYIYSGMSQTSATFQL
MT1-MMP act inh = inhibitors of human MT1-MMP activation. HT1080 RFP-PRO-GFP cells, GFP/RFP ratio fluorescence, overnight; percent of plate control window, DMSO zero. GFP/RFP ratio change, % at 20 µM. 0.061% of 360,000 active;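 active means GFP/RFP ratio change of at least 30% with cell ATP level not reduced by more than half and red fluorescence within 50% of control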
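Assay system: HT1080 RFP-PRO-GFP cells. Benchmarks: DMSO vehicle wells and RFP-L50D-GFP reporter cell wells. Times: overnight cell settling, then overnight compound exposure, 37 °C, 5% CO2. Compound: 20 µM single dose, 1% DMSO. Read-out basis: GFP/RFP fluorescence ratio.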
DDE Tn6 FP inh = disrupts Tn6 cyclic peptide binding to fibrin D-Dimer-E complex; inhibition, % at 8.3 µM; P02675; 0.21% of 370,000 active; Fibrin DD(E) TRITC-Tn6 fluorescence polarization displacement;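 active means inhibition above a per-campaign cutoff: mean of compounds within control limits plus 3 SD, cut at about 15% in these data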
SKN-1 block = C. elegans SKN-1 inhibition | C. elegans VP596 Pgst-4::GFP/RFP ratio, acrylamide-induced, 24 h | inhibition, % at 21.8 µM | 0.49% of 360,000 active | AID 624304;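 active means interference check ratio from 0.5 to 1.5 plus GFP to RFP signal ratio inhibition reaching or exceeding a fixed threshold, cut at about 30% in these data, passing the limit was not always enough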
KLK7 zymogen act = activators of human kallikrein-7 zymogen. P49862. purified proKLK7, EDANS-DABCYL substrate fluorescence; 100% is mature enzyme control, 0% vehicle. AID 652039. activation, % at 7 µM. 0.9% of 370,000 active;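 active means activation above the mean of all tested compounds plus 3 SD, computed per campaign excluding outliers beyond control limits, cut at about 13% in these data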
Tn7 DDE FP = disrupts Tn7 cyclic peptide binding to fibrin D-Dimer-E complex. AID 720508. P02675. inhibition, % at 8.3 µM. 0.13% of 370,000 active. FP displacement of FITC-Tn7 peptide from fibrin DD(E); 0% = median of compound wells per plate;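 active means inhibition above the mean of compounds falling within the control limits plus 3 SD of them, cut at about 14% in these data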
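Assay system: human fibrin DD(E) protein / Input: 2 µM fibrin DD(E) / Benchmarks: high control of 10 µM Aha-Tn7 peptide / Measured by: fluorescence polarization of the labelled Tn7 tracer / Medium: Tris buffer with calcium and detergent, pH 7.8 / Timing: 10 min compound pre-incubation, 3 h probe incubation at room temperature / Repeats: one replicate per compound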
DDE Tn6 FP ctr = counter-screen for inhibitors of Tn6 peptide binding to fibrin DD(E); shares compounds with DDE Tn6 FP inh; TRITC-Tn6 fluorescence polarization displacement; 0% = median of compound wells, not DMSO; inhibition, % at 8.3 µM; 2% of 680 active; AID 720621;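 active means inhibition above the mean of test compounds lying between the control limits plus 3 SD of those, cut at about 14% in these data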
DDE Tn6 confirm = DD(E)-Tn6 binding inhibition, FP confirmation; FP displacement of TRITC-Tn6 peptide from DD(E); 0% = per-plate median of test wells; inhibition, % at 8.3 µM; 10% of 680 active; shares compounds with DDE Tn6 FP inh;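 active means inhibition above the mean of compounds lying within the control limits plus 3 SD, cut at about 16% in these data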
A number is an active result; - = inactive; . = no result shown; + = active, no number.

SMILES	Neddylation inh	MT1-MMP act inh	DDE Tn6 FP inh	SKN-1 block	KLK7 zymogen act	Tn7 DDE FP	DDE Tn6 FP ctr	DDE Tn6 confirm
C(=C\c1ccco1)/C1=NN(c2ccccc2)C(c2ccco2)C1 (stereo not drawn)	.	-	.	-	.	.	.	.
CC(=O)C1=C(O)C(=O)N(c2ccc(Br)cc2)C1c1cccc([N+](=O)[O-])c1 (stereo not drawn)	-	-	-	-	-	-	.	.
CCC(=O)NC(Nc1sc2c(c1C(=O)OC)CCN(C)C2)(C(F)(F)F)C(F)(F)F	-	-	17	-	-	-	-	-
N=c1c(C(=O)NCC2CCCO2)cc2c(=O)n3ccccc3nc2n1Cc1ccc(F)cc1 (stereo not drawn)	.	-	-	-	-	-	.	.
Cc1cccc(-n2c(=O)[nH]c3c(C(N)=O)nc(-c4ccccc4Cl)nc32)c1	-	-	-	-	-	-	.	.
Cc1ccc2nc(NC(=O)c3ccc(Cl)s3)sc2c1	.	-	-	-	-	-	.	.
COc1cc(NC(=O)c2ccccc2Cl)c2ncccc2c1	-	-	-	-	-	-	.	.
Cc1noc(NS(=O)(=O)c2ccc(NC(=O)CSc3nc4ccccc4[nH]3)cc2)c1C	-	-	-	-	-	-	.	.
CCc1nnc2c(N(C)C)nc3ccccc3n12	-	-	-	-	-	-	.	.
Cc1ccc(C(=O)N2CCCC(C(F)(F)F)C2)cc1S(=O)(=O)N1CCCCC1 (stereo not drawn)	-	-	16.3	-	-	-	-	-
CCC(C)(C)C1CCc2c(sc(N)c2C(N)=O)C1 (stereo not drawn)	-	-	17	-	-	-	-	-
O=C(NC(=S)Nc1ccccc1)c1cc(-c2ccccc2)nc2ccccc12	-	-	20.7	-	-	-	-	-
Cc1cc(NC(=O)c2ccc(NS(=O)(=O)c3ccc(F)cc3)cc2)no1	.	.	17	.	-	-	-	-
O=C(c1ccc2ccccc2c1)C1CCCN(C(=O)c2cccnc2)C1 (stereo not drawn)	-	-	-	-	-	-	.	.
CC(C)(C)S(=O)N1Cc2cc(C(=O)NCc3ccc(Oc4ccccc4)cc3)nc(-c3cccc(-c4cc5ccccc5o4)c3)c2[C@H]1CCO (stereo partly drawn)	-	-	17	-	-	-	.	.
O=C(Cn1nnc(-c2ccccc2F)n1)Nc1ccc(F)cc1F	.	.	16	.	-	-	-	-
COc1ccc2cc(C(=O)Nc3ccccc3)sc(=O)c2c1OC	-	-	-	-	-	-	.	.
Fc1cccc(Cl)c1CNc1ccc(N2CCCC2)cc1	-	-	20	-	-	-	-	-
O=C(CN1C(=O)c2cccnc2Oc2ccc(Cl)cc21)N1CCCC1	-	-	16	-	-	-	-	-
CC(C)c1nc(C#N)c(NCCCn2ccnc2)o1	-	-	-	-	-	-	.	.
COc1ccc(OC)c(NC(=O)C(C)SCc2nc3sc(C)c(C)c3c(=O)[nH]2)c1 (stereo not drawn)	-	-	-	-	-	-	.	.
COc1cc(NS(=O)(=O)c2ccc(C)cc2)c2ncccc2c1	.	-	-	-	-	-	.	.
CC1(C)CCN2CCC(C)(C)c3c(O)ccc1c32	-	-	30	-	-	-	-	-
CN1/C(=C\C=C2/SC(=S)NC2=O)C(C)(C)c2ccccc21	-	-	70	-	-	-	-	57
c1ccc(Oc2ccccc2-c2cc(NCCc3cccnc3)n3nccc3n2)cc1	.	-	17	-	-	-	-	-
CCOc1ccc(CN2C(=O)CCC2(C)C(=O)NCc2cccnc2)cc1 (stereo not drawn)	-	-	-	-	-	-	.	.
CCn1c(=S)[nH]c2ccccc21	-	-	16	-	-	-	-	-
O=C(Nc1cccc(F)c1)c1ccc(-n2cncn2)c2ccoc12	-	-	16	-	-	-	-	-

Compound activity from PubChem BioAssay.
